Laboratory results taken from ChEMBL document CHEMBL3085726, “Tumor-targeting with novel non-benzoyl 6-substituted straight chain pyrrolo[2,3-d]pyrimidine antifolates via cellular uptake by folate receptor α and inhibition of de novo purine nucleotide biosynthesis” (J Med Chem, 2013).
Calls of active or inactive are those of the source. No cut-off for these calls is given here.

Experiments:
[1] = Growth inhibition of Chinese hamster R2(VC) cells after 96 hrs by CellTiter-blue assay; conditions: Cricetulus griseus
R2 = assay: Growth inhibition of Chinese hamster R2 cells expressing human PCFT4 after 96 hrs by CellTiter-blue assay; type: functional, cell-based, Cricetulus griseus; conditions: R2, 96 h
[2] = molecular target: Folate receptor beta (Homo sapiens) (UniProt P14207); assay: Displacement of [3H]-folic acid from human folate receptor-beta expressed in Chinese hamster D4 cells after 15 mins; type: cell-based
Summary of the method: (§1)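 Cells (~1.6x10^6) rinsed with DPBS, then acidic buffer (10 mM sodium acetate, 150 mM NaCl, pH 3.5) to strip bound folate. Washed with ice-cold HEPES-buffered saline, pH 7.4. Incubated 15 min at 0°C with [3H]folic acid (50 nM, 0.5 Ci/mmol) plus a range of unlabeled ligand concentrations. Bound label normalized to protein (pmol/mg). […] Triplicate.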

[3] = molecular target: Folate receptor alpha (Homo sapiens) (UniProt P15328); assay: Displacement of [3H]-folic acid from human folate receptor-alpha expressed in Chinese hamster RT16 cells after 15 mins; type: cell-based; summary of the method: as §1
[4] = molecular target: Thymidylate synthase (Homo sapiens) (UniProt P04818); assay: Inhibition of recombinant TS (unknown origin)
[5] = molecular target: T1, Dihydrofolate reductase (Homo sapiens) (UniProt P00374); assay: Inhibition of recombinant DHFR (unknown origin)
T1 sequence (whole entry): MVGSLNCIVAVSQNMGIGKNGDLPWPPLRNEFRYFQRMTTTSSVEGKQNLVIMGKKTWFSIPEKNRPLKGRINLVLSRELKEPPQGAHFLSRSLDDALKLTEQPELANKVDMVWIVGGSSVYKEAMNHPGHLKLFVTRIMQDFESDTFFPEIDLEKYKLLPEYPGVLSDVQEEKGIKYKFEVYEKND

KB [6] = assay: Growth inhibition of human KB cells by CellTiter Blue fluorescence dye-based assay in presence of adenosine and AICA; type: functional, cell-based
Summary of the method: (§2)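 KB cells in complete folate-free RPMI 1640 with 2 nM leucovorin were exposed to a drug concentration range. Co-additions were adenosine (60 μM), thymidine (10 μM), both together, or AICA (320 μM). Cell density was read by CellTiter Blue fluorescence and normalized to drug-free cells. Data are representative of triplicate experiments.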

KB [7] = assay: Growth inhibition of human KB cells by CellTiter Blue fluorescence dye-based assay in presence of thymidine; type: functional, cell-based; summary of the method: as §2
KB [8] = assay: Growth inhibition of human KB cells expressing human RFC/FRalpha/PCFT after 96 hrs by CellTiter-blue assay in presence of folic acid; type: functional, cell-based
KB [9] = assay: Growth inhibition of human KB cells expressing human RFC/FRalpha/PCFT after 96 hrs by CellTiter-blue assay; type: functional, cell-based
[10] = Growth inhibition of Chinese hamster D4 cells after 96 hrs by CellTiter-blue assay in presence of folic acid; type: functional, cell-based; conditions: Cricetulus griseus, D4, 96 h
[11] = Growth inhibition of Chinese hamster D4 cells after 96 hrs by CellTiter-blue assay; type: functional, cell-based; conditions: Cricetulus griseus, D4, 96 h
[12] = Growth inhibition of Chinese hamster RT16 cells after 96 hrs by CellTiter-blue assay in presence of folic acid; type: functional, cell-based; conditions: Cricetulus griseus, RT16, 96 h
Summary of the method: (§3)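 RT16 cells were first kept 3 days in folate-free RPMI. Cells were exposed to a drug concentration range with or without 200 nM folic acid to block FR uptake. After 96 h, CellTiter-blue fluorescence was read.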

[13] = Growth inhibition of Chinese hamster RT16 cells after 96 hrs by CellTiter-blue assay; type: functional, cell-based; conditions: Cricetulus griseus, RT16, 96 h; summary of the method: as §3
[14] = Growth inhibition of Chinese hamster MTXRII-OuaR2-4 cells after 96 hrs by CellTiter-blue assay; conditions: Cricetulus griseus
[15] = Growth inhibition of Chinese hamster PC43-10 cells after 96 hrs by CellTiter-blue assay; type: functional, cell-based; conditions: Cricetulus griseus, PC43-10, 96 h
[16] = molecular target: T2, Trifunctional purine biosynthetic protein adenosine-3 (Homo sapiens, UniProt P22102); assay: In situ inhibition of GRAFTase in human KB cells assessed as incorporation of [14C]-glycine into [14C]-formyl GAR preincubated for 30 mins followed by [14C]-glycine addition measured after 15 hrs
T2 sequence (P22102 whole entry): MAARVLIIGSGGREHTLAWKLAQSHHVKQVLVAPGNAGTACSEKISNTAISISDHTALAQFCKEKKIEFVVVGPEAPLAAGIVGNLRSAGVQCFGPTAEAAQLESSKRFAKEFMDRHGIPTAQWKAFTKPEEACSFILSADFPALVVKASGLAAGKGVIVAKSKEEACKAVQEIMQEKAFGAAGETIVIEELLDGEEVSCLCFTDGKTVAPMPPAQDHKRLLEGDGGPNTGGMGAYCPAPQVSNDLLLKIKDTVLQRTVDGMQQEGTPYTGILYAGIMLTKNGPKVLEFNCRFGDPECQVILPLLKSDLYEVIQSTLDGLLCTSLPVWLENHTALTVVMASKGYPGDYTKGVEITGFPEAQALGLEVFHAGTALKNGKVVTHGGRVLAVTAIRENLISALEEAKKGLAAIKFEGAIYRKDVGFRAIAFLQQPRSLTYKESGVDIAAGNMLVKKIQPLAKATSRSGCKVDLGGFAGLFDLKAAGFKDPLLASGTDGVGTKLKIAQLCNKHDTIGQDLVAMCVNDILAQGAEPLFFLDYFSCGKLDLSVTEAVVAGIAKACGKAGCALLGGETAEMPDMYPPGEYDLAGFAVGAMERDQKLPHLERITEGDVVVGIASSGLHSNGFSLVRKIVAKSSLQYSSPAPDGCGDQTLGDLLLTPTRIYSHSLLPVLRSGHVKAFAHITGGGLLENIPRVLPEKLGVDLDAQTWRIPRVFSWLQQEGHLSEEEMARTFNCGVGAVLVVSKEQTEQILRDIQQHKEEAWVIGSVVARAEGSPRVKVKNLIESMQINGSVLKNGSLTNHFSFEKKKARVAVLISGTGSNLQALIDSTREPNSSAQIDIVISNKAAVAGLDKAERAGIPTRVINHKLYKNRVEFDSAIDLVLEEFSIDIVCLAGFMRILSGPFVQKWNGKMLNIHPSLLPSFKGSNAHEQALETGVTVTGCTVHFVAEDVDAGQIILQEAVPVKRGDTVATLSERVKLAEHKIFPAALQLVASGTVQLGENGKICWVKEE

Chain of Folate receptor alpha (Homo sapiens) (P15328 25-234 limits assumed): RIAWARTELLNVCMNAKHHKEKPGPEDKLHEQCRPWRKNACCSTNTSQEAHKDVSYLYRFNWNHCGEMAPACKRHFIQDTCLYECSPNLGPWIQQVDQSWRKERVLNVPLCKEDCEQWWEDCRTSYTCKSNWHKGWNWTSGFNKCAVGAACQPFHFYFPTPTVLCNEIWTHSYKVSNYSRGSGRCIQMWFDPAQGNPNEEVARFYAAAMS
Chain of Thymidylate synthase (Homo sapiens) (P04818 2-313 limits assumed): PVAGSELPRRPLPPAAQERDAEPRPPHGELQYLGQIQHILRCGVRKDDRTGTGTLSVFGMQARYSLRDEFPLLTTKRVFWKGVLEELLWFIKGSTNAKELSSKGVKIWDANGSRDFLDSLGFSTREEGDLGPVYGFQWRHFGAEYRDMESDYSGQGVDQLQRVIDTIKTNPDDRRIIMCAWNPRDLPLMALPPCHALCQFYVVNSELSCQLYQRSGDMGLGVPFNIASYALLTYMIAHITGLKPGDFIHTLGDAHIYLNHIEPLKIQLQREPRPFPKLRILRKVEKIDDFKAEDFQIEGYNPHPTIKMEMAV
Chain of Folate receptor beta (Homo sapiens) (P14207 17-230 limits assumed): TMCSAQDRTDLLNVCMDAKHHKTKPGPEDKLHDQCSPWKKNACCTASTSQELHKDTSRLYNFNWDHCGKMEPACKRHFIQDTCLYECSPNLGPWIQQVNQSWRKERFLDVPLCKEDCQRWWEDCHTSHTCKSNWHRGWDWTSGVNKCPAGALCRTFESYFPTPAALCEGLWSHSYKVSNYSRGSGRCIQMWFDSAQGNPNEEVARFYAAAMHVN

SMILES | IC50 [1] | IC50 (R2) | inhibition [2] | inhibition [3] | inhibition [4] | inhibition [5] | growth inhibition (GI) (KB [6]) | growth inhibition (GI) (KB [7]) | IC50 (KB [8]) | IC50 (KB [9]) | IC50 [10] | IC50 [11] | IC50 [12] | IC50 [13] | IC50 [14] | IC50 [15] | IC50 [16]
Nc1nc2[nH]c(CCCCCCc3ccc(C(=O)N[C@@H](CCC(=O)O)C(=O)O)cc3)cc2c(=O)[nH]1 | > 1000 nM | > 1000 nM | – | – | – | – | – | – | – | – | – | – | – | – | – | – | –
Nc1nc(=O)c2nc(CNc3ccc(C(=O)N[C@@H](CCC(=O)O)C(=O)O)cc3)cnc2[nH]1 | – | – | Active | Active | – | – | – | – | – | – | – | – | – | – | – | – | –
Nc1nc2[nH]c(CCCCCCC(=O)N[C@@H](CCC(=O)O)C(=O)O)cc2c(=O)[nH]1 | > 1000 nM | > 1000 nM | Active | Active | inactive | inactive | inactive | Active | > 1000 nM | 7.9 nM | > 1000 nM | 10.6 nM | > 1000 nM | 47.1 nM | > 1000 nM | > 1000 nM | 2.89 nM
CN(Cc1cnc2nc(N)nc(N)c2n1)c1ccc(C(=O)N[C@@H](CCC(=O)O)C(=O)O)cc1 [METHOTREXATE] | > 1000 nM | – | – | – | – | – | – | – | – | – | – | – | – | – | – | – | –
Nc1nc2[nH]c(CCCCCCCCC(=O)O)cc2c(=O)[nH]1 | > 1000 nM | > 1000 nM | inactive | Active | – | – | – | – | > 1000 nM | > 1000 nM | > 1000 nM | > 1000 nM | > 100 nM | > 10000 nM | > 1000 nM | > 1000 nM | –
Nc1nc2c(c(=O)[nH]1)C[C@@H](CCc1ccc(C(=O)N[C@@H](CCC(=O)O)C(=O)O)cc1)CN2 [LOMETREXOL] | > 1000 nM | – | – | – | – | – | – | – | – | – | – | – | – | – | – | – | –
Nc1nc2[nH]c(CCCCCCCC(=O)O)cc2c(=O)[nH]1 | > 1000 nM | > 1000 nM | – | – | – | – | – | – | > 1000 nM | > 1000 nM | > 1000 nM | > 1000 nM | > 1000 nM | > 1000 nM | > 1000 nM | > 1000 nM | –
Nc1nc2[nH]c(CCCCCC(=O)O)cc2c(=O)[nH]1 | > 1000 nM | > 1000 nM | – | – | – | – | – | – | > 1000 nM | > 1000 nM | > 1000 nM | > 1000 nM | > 1000 nM | > 1000 nM | > 1000 nM | > 1000 nM | –
Nc1nc2[nH]c(CCCCCCCCC(=O)N[C@@H](CCC(=O)O)C(=O)O)cc2c(=O)[nH]1 | > 1000 nM | > 1000 nM | Active | Active | inactive | inactive | inactive | Active | > 1000 nM | 1.48 nM | > 1000 nM | 3.99 nM | > 10000 nM | 12.3 nM | > 1000 nM | > 1000 nM | 9.62 nM
Nc1nc2[nH]c(CCCCc3ccc(C(=O)N[C@@H](CCC(=O)O)C(=O)O)cc3)cc2c(=O)[nH]1 | > 1000 nM | – | – | – | – | – | – | – | – | – | – | – | – | – | – | – | –
Nc1nc2[nH]c(CCCc3ccc(C(=O)N[C@@H](CCC(=O)O)C(=O)O)cc3)cc2c(=O)[nH]1 | > 1000 nM | – | – | – | – | – | – | – | – | – | – | – | – | – | – | – | –
C#CCC(Cc1cnc2nc(N)nc(N)c2n1)c1ccc(C(=O)N[C@@H](CCC(=O)O)C(=O)O)cc1 (mixture of isomers) [PRALATREXATE] | > 1000 nM | 57 nM | – | – | – | – | – | – | 1.94 nM | 0.47 nM | – | – | > 1000 nM | 168 nM | 819 nM | 0.69 nM | –
Nc1nc2[nH]c(CCCCCCCC(=O)N[C@@H](CCC(=O)O)C(=O)O)cc2c(=O)[nH]1 | > 1000 nM | > 1000 nM | Active | Active | inactive | inactive | inactive | Active | > 1000 nM | 1.1 nM | > 1000 nM | 0.87 nM | > 1000 nM | 8.54 nM | > 1000 nM | > 1000 nM | 5.49 nM
Nc1nc2[nH]c(CCCCCC(=O)N[C@@H](CCC(=O)O)C(=O)O)cc2c(=O)[nH]1 | > 1000 nM | > 1000 nM | Active | Active | – | – | – | – | > 10000 nM | 200 nM | > 1000 nM | 214 nM | > 1000 nM | > 1000 nM | > 1000 nM | > 1000 nM | –
Nc1nc2[nH]c(CCCCCCC(=O)O)cc2c(=O)[nH]1 | > 1000 nM | > 1000 nM | – | – | – | – | – | – | > 1000 nM | > 1000 nM | > 1000 nM | > 1000 nM | > 1000 nM | > 1000 nM | > 1000 nM | > 1000 nM | –
Cc1nc(=O)c2cc(CN(C)c3ccc(C(=O)N[C@@H](CCC(=O)O)C(=O)O)s3)ccc2[nH]1 [RALTITREXED] | > 1000 nM | – | – | – | – | – | – | – | – | – | – | – | – | – | – | – | –
Nc1nc2[nH]c(CCCCCc3ccc(C(=O)N[C@@H](CCC(=O)O)C(=O)O)cc3)cc2c(=O)[nH]1 | > 1000 nM | > 1000 nM | – | – | – | – | – | – | – | – | – | – | – | – | – | – | –
